Assay outcomes from PubChem.
CHOP inhibitor: CHOP inhibition in unfolded protein response. AID 2732. inhibition, % at 10 µM. CHO-K1 CHOP-promoter luciferase, tunicamycin-induced, 15-18 h. 220,000 compounds, 3.8% hits;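 active = compounds that reduced the stress-induced luciferase reporter signal by more than about 70% of percent inhibition, limit read from the data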
CSC inhib: blocks cancer stem cells; inhibition, % at 7.5 µM; 300,000 compounds, 1.1% hits; cancer stem cell-like cells viability, luminescence; in the data active = inhibition above about 75%; tested in HMLE shEcad cells
Beta apoptosis: blocks beta cell apoptosis; INS-1E cytokine-induced death, ATP luminescence, 48 h; percent of positive-control rescue, neutral wells zero; 300,000 compounds, 0.8% hits; protection from apoptosis, % (no concentration beside the values);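 active = Every replicate reaches about 75%, or at least half do and their mean reaches it too, limit read from the data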;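 also: higher means more ATP so stronger rescue from cytokine killing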
NR3A LBD binder: NR3A (human) ligand-binding domain modulation | Tm shift relative to glycine control, % at 25 µM | 340,000 compounds, 2.5% hits | NR3A LBD differential scanning fluorimetry, Tm shift; 0% = protein alone, 100% = glycine-bound protein;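 active = melting temperature shift of at least 10% of the positive control shift, at one fixed dose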
PREPL inhibitor: human PREPL enzyme inhibition; Q4J6C6; recombinant PREPL, fluorescence polarization activity-based probe; inhibition, % at 5.96 µM; 320,000 compounds, 0.68% hits; in the data active = inhibition above about 43%
Target sequence (Q4J6C6 whole entry, looked up): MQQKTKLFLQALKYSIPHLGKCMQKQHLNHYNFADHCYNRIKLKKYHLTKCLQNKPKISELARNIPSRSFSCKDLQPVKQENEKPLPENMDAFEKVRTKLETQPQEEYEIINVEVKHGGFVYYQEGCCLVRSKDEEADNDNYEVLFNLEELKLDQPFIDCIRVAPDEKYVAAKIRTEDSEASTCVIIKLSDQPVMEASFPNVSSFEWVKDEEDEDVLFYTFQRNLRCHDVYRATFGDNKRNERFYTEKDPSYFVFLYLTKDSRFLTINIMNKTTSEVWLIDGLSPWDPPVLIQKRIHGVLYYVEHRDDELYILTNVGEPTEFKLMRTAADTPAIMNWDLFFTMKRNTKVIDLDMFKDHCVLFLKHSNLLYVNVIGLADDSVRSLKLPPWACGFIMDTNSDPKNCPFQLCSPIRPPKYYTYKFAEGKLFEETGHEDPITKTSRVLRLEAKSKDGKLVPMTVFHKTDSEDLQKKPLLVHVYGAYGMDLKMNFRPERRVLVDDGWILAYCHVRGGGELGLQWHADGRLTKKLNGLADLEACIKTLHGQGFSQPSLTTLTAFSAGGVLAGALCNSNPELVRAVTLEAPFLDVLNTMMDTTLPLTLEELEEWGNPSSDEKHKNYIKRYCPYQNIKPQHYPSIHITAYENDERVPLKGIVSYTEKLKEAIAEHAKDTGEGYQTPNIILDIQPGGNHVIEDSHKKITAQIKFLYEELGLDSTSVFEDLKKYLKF
T cruzi repl: blocks replication of Trypanosoma cruzi | T. cruzi beta-gal in NIH3T3, luminescence, 90 h | inhibition, % (concentration not given with the values) | 300,000 compounds, 1.4% hits | AID 1885;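 active = mean inhibition across valid replicates above about 55%, limit read from the data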;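 also: signal also drops with host cell toxicity which is not excluded here; higher percent means less beta-gal luminescence so fewer parasites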
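Assay system: NIH/3T3 fibroblasts plus reporter T. cruzi. Amount: NIH/3T3 cells, 5,000 per well. Buffer or medium: DMEM, 2% fetal bovine serum. Doses: compound pinned at 50 nL/well, DMSO. Schedule: ≥90 h infection period, 3 h prior cell attachment. Signal: luminescent β-galactosidase signal after 60 min lysis. Read-out: parasite load inhibition, %.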
Hits are given with their value; – = inactive; ? = inconclusive; · = no result given. The list is not random: actives were taken first. Their share in the collection is about 6.7%.

SMILES	CHOP inhibitor	CSC inhib	Beta apoptosis	NR3A LBD binder	PREPL inhibitor	T cruzi repl
CCOC(=O)[C@H]1[C@H]2COc3ccc(Br)cc3[C@@H]2N2C(=O)CN(Cc3ccc(F)cc3)C(=O)[C@@]12C	·	–	–	–	–	·
CCC(C)n1c(=S)[nH]c2c(sc3ccc([N+](=O)[O-])cc32)c1=O (centres undefined)	–	–	–	–	–	–
Cc1ccc(NC(C)C(=O)N/N=C/c2ccc([N+](=O)[O-])s2)cc1 (centres undefined)	–	–	–	–	–	82
O=C(O)CC(NC(=O)c1ccccc1NC(=O)c1ccccc1)C(=O)O (centres undefined)	–	–	–	28	–	–
COc1ccc(/C=N/NC(=O)c2ccc3ccccc3c2)cc1OS(=O)(=O)c1ccc(NC(C)=O)cc1	–	·	·	28	–	–
Cn1nc([N+](=O)[O-])nc1Sc1ccc(Cl)cc1	–	–	·	–	–	69
Cc1ccc(C2CC2C(=O)NNC(=S)Nc2cccc(Cl)c2)cc1 (centres undefined)	–	–	–	11	–	–
CC(=O)c1ccc(N2CCN(C(=O)c3cc(-c4cccnc4)nc4ccc(Br)cc34)CC2)cc1	–	–	–	–	–	59.5
Cc1ccc(CC(=O)Nc2ccc(S(=O)(=O)Nc3ncccn3)cc2)cc1	·	–	–	–	–	–
Cc1cc(-c2ccccc2)nc(N/N=C/c2ccccc2)n1	·	–	–	–	–	–
Cc1nn(Cc2ccccc2)c(Cl)c1C(=O)OCC(=O)NC(=O)NC12CC3CC(CC(C3)C1)C2	–	–	–	17	–	–
CC(C)(C)NC(=O)CSc1nnc(NC(=O)c2ccccc2Cl)s1	–	–	–	–	–	–
CC1=NN(c2ccc(C)cc2)C(=O)/C1=C\C=C\c1ccccc1	–	78	–	–	–	–
O=C(Nc1ccccc1)c1cc([N+](=O)[O-])ccc1NCc1cccnc1	–	·	–	–	–	–
Cc1csc(NC(=O)/C=C/c2ccc3c(c2)OCO3)n1	–	–	–	–	–	–
S=C(Nc1cccc(Cl)c1)Nc1ccccc1Oc1ccccc1	74	·	–	–	–	–
Cc1ccc(C(C)C)c(OCC(=O)Nc2ccc(N3CCOCC3)cc2N2CCOCC2)c1	·	·	·	–	·	·
Cc1ccc(N2C(=O)/C(=C/c3cccnc3)SC2=S)cc1	75.5	–	–	–	–	–
COc1ccc(N2CCN(C(CNC(=O)c3ccco3)c3cccnc3)CC2)cc1 (centres undefined)	–	–	–	–	–	–
Nc1ccccc1Sc1nc2ccccc2[nH]1	–	·	–	10	–	–
CCCCc1cc(=O)oc2cc(OC(C)C(=O)NCCN3CCOCC3)c(Cl)cc12 (centres undefined)	·	–	–	–	–	–
Cc1ccc(NC(=S)N(CCC(C)C)C(C)c2ccncc2)c(Cl)c1 (centres undefined)	–	–	–	–	–	–
C=C(C)CN(CC)C(=O)CSc1ccc(S(=O)(=O)N2CCN(C)CC2)cn1	·	·	·	–	·	·
O=C(CSc1nc2ccccc2s1)NNC(=S)Nc1ccc(Br)cc1	–	–	–	27.2	–	–
Nc1ccc(C(=O)N/N=C\c2cc(N=Nc3cccc4ccccc34)ccc2O)cc1	–	98	–	–	–	59
SMILES	CHOP inhibitor	CSC inhib	Beta apoptosis	NR3A LBD binder	PREPL inhibitor	T cruzi repl
O=c1cc(CCl)nc2sc3ccccc3n12	–	–	–	–	–	61
Cc1cc(C)c(CN2CCN(C(=O)Cn3cnc4c(OCc5ccccc5)ncnc43)CC2)c(C)c1	·	·	76.6	–	–	·
C/C(=N\Nc1nnc(-c2ccccc2)c(-c2ccccc2)n1)c1cccc([N+](=O)[O-])c1	78	–	–	–	–	–
CC(C)N1CCC(N2CCN(CCCn3cccn3)CC2CCO)CC1 (centres undefined)	–	–	–	–	–	–
OC(COCCOc1ccc(Br)cc1)CN1CCN(Cc2ccccc2)CC1 (centres undefined)	–	–	–	–	–	–
CCOc1ccc(/C=N/NC(=O)c2ccccc2O)cc1CN1CC2CC(C1)c1cccc(=O)n1C2 (centres undefined)	·	–	–	–	–	·
Cc1nc2ccc(NC(=O)c3ccc(S(=O)(=O)N(C)C)cc3)cc2s1	–	–	–	10	–	–
O=C(CCC(=O)c1ccc(Cl)cc1)OCn1nnc2ccccc2c1=O	·	–	–	–	–	·
Cc1cc(Cl)c(OCCOCCN2CCCC(C)C2)c(Br)c1 (centres undefined)	–	·	·	–	–	73
CN1/C(=C\C(=O)c2cccnc2)C(C)(C)c2ccccc21	–	–	–	–	–	–
CCN1CC(CN(C)Cc2nc(-c3ccc(C(F)(F)F)cc3)oc2C)CC1=O (centres undefined)	–	–	–	–	–	59.0
CCOC(=O)c1sc(NC(=O)c2ccccc2)cc1C	–	–	–	–	–	–
O=C(Nc1ccccc1-c1ccccc1)c1ccc(Cl)c([N+](=O)[O-])c1	–	–	–	–	–	–
Cc1cc(OC(C)C(=O)NCC(O)c2ccccc2)c2c(C)cc(=O)oc2c1 (centres undefined)	·	–	–	–	–	–
COC(=O)C1=C(C)N(C)C(C)=C(C(=O)OC)C1c1ccsc1	–	–	–	12	–	–
Cc1nc(Oc2ccccc2)c2ccccc2n1	–	–	–	–	–	–
O=C(O)c1cc(=O)c2ccc(Cl)cc2[nH]1	–	·	·	·	·	·
Cc1ccc2ccc3ccc(C)nc3c2n1	·	–	78	–	–	–
COc1ccc(CNc2cc(C)ccn2)cc1	·	·	·	10	–	–
CCC(=O)NC(=S)Nc1ccc(NC(=S)NC(=O)c2ccccc2)cc1	–	·	·	–	·	60.5
Cn1ncc2c(N3CCN(c4ccc(Cl)c(Cl)c4)CC3)ncnc21	84	–	?	–	–	–
Cc1ccc(NC(=S)N/N=C/c2ccc(Cl)c([N+](=O)[O-])c2)cc1	79.8	–	–	21.6	–	–
CCOC(=O)CNC(=O)N(CCOC)CC1CCCN(C2Cc3ccccc3C2)C1 (centres undefined)	·	–	·	–	–	–
COc1ccc(/C=C2/C(=O)N(c3nc4ccccc4s3)N=C2CSc2ccc(Cl)cc2)cc1	–	92	–	–	–	–
CSc1ccccc1NC(=S)N/N=C/c1cccn1Cc1ccc(F)cc1	–	–	–	–	–	–
SMILES	CHOP inhibitor	CSC inhib	Beta apoptosis	NR3A LBD binder	PREPL inhibitor	T cruzi repl
C=CCn1c(=O)/c(=C/c2ccc(Cl)cc2)s/c1=C(\C#N)c1nnc2n1CCCCC2	·	·	·	–	·	·
Cc1nn(-c2cccc(C(F)(F)F)c2)c(Cl)c1/C=N/Nc1cccc(C(=O)O)c1	–	–	–	–	–	–
O=C(c1ccc2c3c(cccc13)CC2)C1CCCN(Cc2cccnc2)C1 (centres undefined)	–	·	–	–	–	62
COc1cc(Cl)c(C)cc1NC(=O)CSC1=NCCS1	·	–	–	20	–	·
Cc1ccc(S(=O)(=O)N/N=C\c2ccc(Cl)c([N+](=O)[O-])c2)cc1	–	–	–	–	–	–
C/C(=N/Nc1nc(-c2ccccc2F)nc2ccccc12)c1ccccc1O	–	–	–	–	–	–
COc1ccc(N2CCN(Cc3nc(N)nc(Nc4ccc(C)c(Cl)c4)n3)CC2)cc1	–	–	–	–	–	–
O=C(Nc1cccc(NC(=O)c2cccc(F)c2)n1)c1cccc(F)c1	·	–	–	12	–	–
COc1ccccc1N1CCN(C(=O)C2CCN(S(=O)(=O)c3ccccc3F)CC2)CC1	·	·	–	–	–	·
